# Source: ChEMBL document CHEMBL4033789, “Discovery of a New Four-Leaf Clover-Like Ligand as a Potent c-MYC Transcription Inhibitor Specifically Targeting the Promoter G-Quadruplex” (J Med Chem, 2018)
# Activity calls are given as the source filed them. The calls are words filed in the database; no cut-off is given here.
# Assays:
# [1] = Binding affinity to 1 uM G-triplex DNA (unknown origin) at 1 uM after 1 min by fluorescence spectroscopic analysis
# [2] = Binding affinity to 1 uM i-motif DNA (unknown origin) at 1 uM after 1 min by fluorescence spectroscopic analysis
# [3] = Binding affinity to 1 uM hybrid telomeric htg22 G-quadruplex DNA (unknown origin) at 1 uM after 1 min by fluorescence spectroscopic analysis; format: ADME
# Procedure, shortened: (§1)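 Fluorescence emission spectra of 1 µM compound mixed with 1 µM pre-annealed oligonucleotide (G-quadruplexes folded in 100 mM KCl by heating to 95 °C for 5 min, slow cooling), in Tris-HCl buffer.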
# [4] = Binding affinity to 1 uM antiparallel HRAS G-quadruplex DNA (unknown origin) at 1 uM after 1 min by fluorescence spectroscopic analysis; format: ADME; procedure, shortened: as §1
# [5] = Binding affinity to 1 uM c-MYC promoter G-quadruplex pu22 DNA (unknown origin) at 1 uM after 1 min by fluorescence spectroscopic analysis; procedure, shortened: as §1
# SiHa [6] = assay: Cytotoxicity against human SiHa cells assessed as reduction in cell viability after 24 hrs by MTT assay; format: functional, cell-based
# Procedure, shortened: (§2)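 Cells seeded at 5.0×10^3 per well, exposed to compound for 24 h; MTT (2.5 mg/mL) added for 4 h, formazan dissolved in DMSO, OD read at 570 nm. Triplicate; IC50 from curves of mean OD against concentration.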
# HeLa = assay: Cytotoxicity against human HeLa cells assessed as reduction in cell viability after 24 hrs by MTT assay; format: functional, cell-based; procedure, shortened: as §2
# Huh-7 = assay: Cytotoxicity against human Huh7 cells assessed as reduction in cell viability after 24 hrs by MTT assay; format: functional, cell-based; settings: Huh-7, 24 h; procedure, shortened: as §2
# A-375 = assay: Cytotoxicity against human A375 cells assessed as reduction in cell viability after 24 hrs by MTT assay; format: functional, cell-based; settings: A-375, 24 h; procedure, shortened: as §2
# [7] = Cytotoxicity against mouse primary mesangial cells assessed as reduction in cell viability after 24 hrs by MTT assay; format: cell-based; procedure, shortened: as §2
# BJ = assay: Cytotoxicity against human BJ cells assessed as reduction in cell viability after 24 hrs by MTT assay; format: cell-based; procedure, shortened: as §2
# SiHa [8] = assay: Antitumor activity against human SiHa cells xenografted in nude BALB/c mouse assessed as tumor growth inhibition at 1 mg/kg, ip administered every other day for 24 days; format: functional, organism-based
# Procedure, shortened: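 BALB/c nude mice (5 weeks old) given 1×10^7 SiHa cells subcutaneously in right flank; at ~50 mm3 tumor volume, randomized (10 per group) and dosed intraperitoneally every other day for 24 days; controls got equal-volume saline. Caliper volume as 1/2 × length × width2; tumors weighed at end; inhibition rate = (1 − mean treated tumor weight/mean control tumor weight) × 100%.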
# Mus musculus [9] = assay: Toxicity in nude BALB/c mouse xenografted with human SiHa cells assessed as body weight reduction at 1 mg/kg, ip administered every other day for 24 days; format: organism-based; settings: in vivo, 576 h
# Procedure, shortened: (§3)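 BALB/c nude mice, 5 weeks old, implanted subcutaneously in right flank with 1×10^7 SiHa cells; at ~50 mm3 tumor, 10 per group dosed ip every other day for 24 days, saline control; body weight measured daily, viscera weighed at sacrifice; mean ± SEM, Student's t test versus saline.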
# Mus musculus [10] = assay: Toxicity in nude BALB/c mouse xenografted with human SiHa cells assessed as viscera weight reduction at 1 mg/kg, ip administered every other day for 24 days; format: organism-based; settings: in vivo, 576 h; procedure, shortened: as §3
# Mus musculus [11] = assay: In vivo stabilization of c-Myc G-quadruplex DNA in human SiHa cells xenografted in nude BALB/c mouse assessed as decrease in c-Myc expression at 1 mg/kg, ip administered every other day for 24 days by immunohistochemistry; format: functional, organism-based
Activity [1],Activity [2],Activity [3],Activity [4],Activity [5],Structure (SMILES),IC50 (SiHa [6]) [µM],IC50 (HeLa) [µM],IC50 (Huh-7) [µM],IC50 (A-375) [µM],IC50 [7] [µM],IC50 (BJ) [µM],TGI (SiHa [8]),Activity (Mus musculus [9]),Activity (Mus musculus [10]),Activity (Mus musculus [11])
inactive,inactive,Not Active,Not Active,Active,CCn1c2ccccc2c2cc(-c3nc(-c4ccc(N5CCN(C)CC5)cc4)c(-c4ccc(F)cc4)[nH]3)ccc21,30.1,15.3,12.4,7.4,17.3,13.9,–,–,–,–
–,–,–,–,–,CCn1c2ccccc2c2cc(-c3nc(-c4ccc(N5CCN(C)CC5)cc4)c(-c4ccc(N5CCN(C)CC5)cc4)[nH]3)ccc21,2.3,2.5,2.7,2.3,3.1,2.8,–,–,–,–
–,–,Not Active,Not Active,inactive,CCn1c2ccccc2c2cc(-c3nc(-c4ccc(F)cc4)c(-c4ccc(F)cc4)n3-c3ccc(OC)cc3)ccc21,> 80,> 80,> 80,> 80,> 80,> 80,–,–,–,–
–,–,–,–,Active,CCn1c2ccccc2c2cc(-c3nc(-c4ccc(F)cc4)c(-c4ccc(F)cc4)[nH]3)ccc21,> 80,> 80,> 80,> 80,> 80,> 80,–,–,–,–
–,–,–,–,–,COc1cccc2c1C(=O)c1c(O)c3c(c(O)c1C2=O)C[C@@](O)(C(=O)CO)C[C@@H]3O[C@H]1C[C@H](N)[C@H](O)[C@H](C)O1 [DOXORUBICIN],–,–,–,–,–,–,Active,Toxic,Toxic,Active
